One data set concerns Rattus norvegicus. Briefly: Ratio of GH release stimulated by 300 ug/kg of compound to that of GH release stimulated by 300 ug/kg of hexarelin in infant rat (sc injection). In kind it is functional. The method, boiled down:
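Male 10-day-old Sprague-Dawley pups, about 25 g, eight per group. Dosed sc at 300 µg/kg, with solvent as DMSO at final 1:300 dilution. Killed by decapitation 15 min later; trunk-blood plasma GH measured by RIA against the NIDDK rat standard, in ng/mL. Response compared with hexarelin at the same dose.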

Data set [1] addresses T1, Growth hormone secretagogue receptor type 1 (Homo sapiens, UniProt Q92847). Briefly: Binding affinity towards human pituitary Growth hormone secretagogue receptor using [125I][Tyr4]-ghrelin as radioligand.
Data set [2] concerns the target T1, Growth hormone secretagogue receptor type 1. Put plainly: Binding affinity towards cloned human Growth hormone secretagogue receptor type I in LLC PK-1 cells using [125I][His9]-ghrelin as radioligand. The format is cell-based.
In the next data set the test system is Canis familiaris. Put plainly: Concentration in dogs after oral administration at dose of 1 mg/kg after 180 min. The settings on record: dog, in vivo, 3 h. Also noted: dose 1 mg/kg, route oral. The format is ADME, organism-based, Canis lupus familiaris. The method, boiled down:
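Beagle dogs (4–6, 2–3 years, 11–15 kg, both sexes) dosed 1 mg/kg through an oral-gastric cannula in randomized sequence. Blood drawn from the cephalic vein at −20 min, then at 15–180 min into EDTA tubes. Plasma GH measured by canine GH RIA (sensitivity 0.4 ng/mL). Peak GH and AUC0–180 min by trapezoid method reported as mean ± SEM; sexes pooled.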

The nature of data set [3]: Stimulating GH secretion in dogs after oral administration at dose of 1 mg/kg.

Non-standard residues stand in square brackets, D forms with d. Residues, ends and D or L forms follow the SMILES beside them. dTrp(2-Me) = Cc1[nH]c2ccccc2c1C[C@@H](N)C(=O)O; Aib = CC(C)(N)C(=O)O

In general, IC50 refers to the midpoint of a concentration-inhibition curve. Higher therefore signals weaker potency.

T1 sequence (Q92847 whole entry): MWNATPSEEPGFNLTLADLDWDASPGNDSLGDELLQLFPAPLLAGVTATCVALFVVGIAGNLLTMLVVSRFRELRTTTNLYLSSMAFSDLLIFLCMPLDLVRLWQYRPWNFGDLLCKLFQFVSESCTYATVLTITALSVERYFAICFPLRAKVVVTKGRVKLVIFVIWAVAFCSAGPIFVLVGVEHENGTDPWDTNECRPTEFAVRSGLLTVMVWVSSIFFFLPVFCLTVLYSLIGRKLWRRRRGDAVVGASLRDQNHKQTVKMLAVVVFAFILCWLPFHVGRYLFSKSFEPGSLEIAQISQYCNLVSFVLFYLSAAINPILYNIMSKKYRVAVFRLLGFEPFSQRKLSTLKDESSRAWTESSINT

As to `CC(C)(N)C(=O)N[C@H](Cc1c[nH]c2ccccc12)C(=O)N[C@](C)(Cc1c[nH]c2ccccc12)NC=O`, the Ratio in the data set on Rattus norvegicus stood at 0.91.

Take `CNC(C)(C)C(=O)N[C@H](Cc1c[nH]c2ccccc12)C(=O)N[C@H](Cc1c[nH]c2ccccc12)NC(=O)CC(C)C`: the values for the IC50 in data set [1] and in data set [2] were 213 nM and 397 nM, respectively. For the same molecule, in the data set with Rattus norvegicus, the Ratio stood at 0.1.

For the molecule `O=CN[C@@H](Cc1c[nH]c2ccccc12)NC(=O)[C@@H](Cc1c[nH]c2ccccc12)NC(=O)C1CCNCC1`, the IC50 in data set [1] was 391 nM; in data set [2], 1160 nM. For the same molecule, the Ratio in the data set with Rattus norvegicus amounted to 0.82.

For `O=CN[C@@H](Cc1c[nH]c2ccccc12)NC(=O)[C@@H](Cc1c[nH]c2ccccc12)NS(=O)(=O)c1ccccc1`, the Ratio in the data set with Rattus norvegicus was determined as 0.14.

In the case of `CCC(=O)N[C@@H](Cc1c[nH]c2ccccc12)NC(=O)[C@@H](Cc1c[nH]c2ccccc12)NC(=O)C(C)(C)N`, the IC50 was 185 nM in data set [1] and 460 nM in data set [2]. Moreover, the Ratio in the data set on Rattus norvegicus worked out at 0.69.

As for `CNC(C)(C)C(=O)N[C@H](Cc1c[nH]c2ccccc12)C(=O)N[C@H](Cc1c[nH]c2ccccc12)N(C)C(C)=O`, in the data set with Rattus norvegicus, the Ratio worked out at 1.21.

On to `CNC(C)(C)C(=O)N[C@H](Cc1c[nH]c2ccccc12)C(=O)N[C@H](Cc1c[nH]c2ccccc12)NC(=O)C1CCCCN1` (some centres undefined), for which the Ratio in the data set with Rattus norvegicus is on record as 0.85.

For `Cc1[nH]c2ccccc2c1C[C@@H](NC=O)NC(=O)[C@@H](Cc1c(C)[nH]c2ccccc12)NC(=O)C(C)(C)N`, the Ratio in the data set with Rattus norvegicus was 0.12.

For the molecule `CNC(C)(C)C(=O)N[C@H](Cc1c[nH]c2ccccc12)C(=O)N[C@H](Cc1c[nH]c2ccccc12)NC(C)=O`, the IC50 in data set [1] is 74 nM; in data set [2], 58 nM. Further, in the data set on Rattus norvegicus, the Ratio came to 1.38. In addition, in the data set on Canis familiaris, the “GH AUC 0-180” value came to 85.85 µg·min/L. The same molecule registered a GH peak in data set [3] of 1.1 µg/L.

Turning to `CC(C)CC(=O)N[C@H](Cc1c[nH]c2ccccc12)C(=O)N[C@H](Cc1c[nH]c2ccccc12)NC=O`, the Ratio with Rattus norvegicus is listed as 0.09.

Turning to `CC(=O)N[C@@H](Cc1c[nH]c2ccccc12)NC(=O)[C@@H](Cc1c[nH]c2ccccc12)NC(=O)C1CCNCC1`, the values for the half-maximal inhibitory concentration (IC50) in data set [1] and in data set [2] were over 10000 nM and 807 nM, respectively. Further, the Ratio with Rattus norvegicus is 0.53.

For the molecule `CC(=O)N[C@@H](Cc1c[nH]c2ccccc12)NC(=O)[C@@H](Cc1c[nH]c2ccccc12)NC(=O)C1(N)CCNCC1`, the Ratio in the data set with Rattus norvegicus is given as 0.46.

`CC(=O)N[C@@H](Cc1c[nH]c2ccccc12)NC(=O)[C@@H](Cc1c[nH]c2ccccc12)NC(=O)CC(C)C`: in the data set with Rattus norvegicus, the Ratio amounted to 0.11.

Turning to `Cc1[nH]c2ccccc2c1C[C@@H](NC(=O)[C@@H](Cc1c(C)[nH]c2ccccc12)NC(=O)C(C)(C)N)C(N)=O` (H-[Aib]-[dTrp(2-Me)]-[dTrp(2-Me)]-NH2), the Ratio with Rattus norvegicus is given as 0.89.

In the case of `CNC(C)(C)C(=O)N[C@H](Cc1c[nH]c2ccccc12)C(=O)N[C@H](Cc1c[nH]c2ccccc12)NC=O`, the IC50 is 39 nM in data set [1] and 22.7 nM in data set [2]. In the data set with Rattus norvegicus, the Ratio was found to be 0.64.

`CS(=O)(=O)N[C@H](Cc1c[nH]c2ccccc12)C(=O)N[C@H](Cc1c[nH]c2ccccc12)NC=O`: in the data set with Rattus norvegicus, the Ratio is recorded as 0.09.

As for `CCOC(=O)N[C@@H](Cc1c[nH]c2ccccc12)NC(=O)[C@@H](Cc1c[nH]c2ccccc12)NC(=O)C(C)(C)N`, the IC50 stood at 16.2 nM in data set [1] and 122 nM in data set [2]. In the data set with Rattus norvegicus, the Ratio was 0.2.

As to `Cc1[nH]c2ccccc2c1C[C@H](NC=O)NC(=O)[C@@H](Cc1c(C)[nH]c2ccccc12)NC(=O)C(C)(C)N`, the Ratio in the data set with Rattus norvegicus turned out to be 0.08.

For `CN(C)C(C)(C)C(=O)N[C@H](Cc1c[nH]c2ccccc12)C(=O)N[C@H](Cc1c[nH]c2ccccc12)NC=O`, in the data set with Rattus norvegicus, the Ratio stood at 0.69.

Regarding `CC(C)(N)C(=O)N[C@@H](Cc1c[nH]c2ccccc12)C(=O)N[C@H](Cc1c[nH]c2ccccc12)NC=O`, in the data set on Rattus norvegicus, the Ratio is 0.07.

For `CNC(C)(C)C(=O)N[C@H](Cc1c[nH]c2ccccc12)C(=O)N(C)[C@H](Cc1c[nH]c2ccccc12)NC(C)=O`, the IC50 in data set [1] turned out to be 25.6 nM; in data set [2], 29.5 nM. In the data set on Canis familiaris, the “GH AUC 0-180” value was 262.43 µg·min/L.

Regarding `Cc1[nH]c2ccccc2c1C[C@@H](NC(=O)[C@H](Cc1c[nH]cn1)NC(=O)[C@H](C)NC(=O)[C@@H](N)Cc1ccc(O)cc1)C(=O)N[C@@H](C)C(=O)N[C@@H](Cc1c[nH]c2ccccc12)C(=O)N[C@H](Cc1ccccc1)C(=O)N[C@@H](CCCCN)C(N)=O` (H-YAH[dTrp(2-Me)]AW[dF]K-NH2), the IC50 in data set [1] is 12 nM; in data set [2] it was 286 nM.

On to `CC(C)(N)C(=O)N[C@H](Cc1c[nH]c2ccccc12)C(=O)N[C@H](Cc1c[nH]c2ccccc12)NC(=O)C1CCCCN1` (some centres undefined), for which the IC50 in data set [1] stood at 21.5 nM; in data set [2], 116 nM. The “GH AUC 0-180” value in the data set with Canis familiaris was determined as 87.06 µg·min/L.

In the case of `CC(C)(N)C(=O)N[C@H](Cc1c[nH]c2ccccc12)C(=O)N[C@H](Cc1c[nH]c2ccccc12)NC(=O)Cc1c[nH]c2ccccc12`, the Ratio in the data set with Rattus norvegicus was 0.16.

As for `CC(C)(N)C(=O)N[C@@H](Cc1c[nH]c2ccccc12)C(=O)N[C@@H](Cc1c[nH]c2ccccc12)NC=O`, the Ratio in the data set with Rattus norvegicus is reported as 0.08.

In the case of `CC(C)(N)C(=O)N[C@](C)(Cc1c[nH]c2ccccc12)C(=O)N[C@H](Cc1c[nH]c2ccccc12)NC=O`, in the data set on Rattus norvegicus, the Ratio is 0.12.

In the case of `CC(C)(N)C(=O)N[C@H](Cc1c[nH]c2ccccc12)C(=O)N[C@@H](Cc1c[nH]c2ccccc12)NC=O`, the Ratio in the data set on Rattus norvegicus is recorded as 0.28.

For the molecule `CC(=O)N[C@@H](Cc1c[nH]c2ccccc12)NC(=O)[C@@H](Cc1c[nH]c2ccccc12)NC(=O)C(C)(C)N(C)C`, the figures for the IC50 in data set [1] and in data set [2] were 20.1 nM and 440 nM, respectively. Further, the Ratio with Rattus norvegicus turned out to be 0.15.

On to `CC(C)(N)C(=O)N[C@H](COCc1ccccc1)C(=O)N1CCC2(CC1)CN(S(C)(=O)=O)c1ccccc12` [IBUTAMOREN], for which, in the data set with Canis familiaris, the “GH AUC 0-180” value is 544.55 µg·min/L.

As for `CC(=O)N[C@@H](Cc1c[nH]c2ccccc12)N(C)C(=O)[C@@H](Cc1c[nH]c2ccccc12)NC(=O)C(C)(C)N`, in the data set with Rattus norvegicus, the Ratio worked out at 0.65.

On to `CNC(C)(C)C(=O)N[C@H](Cc1c[nH]c2ccccc12)C(=O)N[C@](C)(Cc1c[nH]c2ccccc12)NC(C)=O`, for which the Ratio in the data set with Rattus norvegicus was 1.

For the molecule `CC(C)CC(=O)N[C@@H](Cc1c[nH]c2ccccc12)NC(=O)[C@@H](Cc1c[nH]c2ccccc12)NC(=O)C(C)(C)N`, the results for the IC50 in data set [1] and in data set [2] were 59.8 nM and 535 nM, respectively. The Ratio in the data set on Rattus norvegicus is recorded as 0.24.

Turning to `NC1(C(=O)N[C@H](Cc2c[nH]c3ccccc23)C(=O)N[C@H](Cc2c[nH]c3ccccc23)NC=O)CCNCC1`, the IC50 in data set [1] is 1790 nM; in data set [2] it was 337 nM. Besides, in the data set with Rattus norvegicus, the Ratio is listed as 0.95.

As to `CNC(C)(C)C(=O)N[C@H](Cc1c[nH]c2ccccc12)C(=O)N[C@H](Cc1c[nH]c2ccccc12)NC(=O)Cc1ccccc1`, the Ratio in the data set on Rattus norvegicus is listed as 0.16.

On to `CNC(C)(C)C(=O)N[C@H](Cc1c[nH]c2ccccc12)C(=O)N[C@H](Cc1c[nH]c2ccccc12)NC(=O)Cc1c[nH]c2ccccc12`, for which the Ratio with Rattus norvegicus was found to be 0.17.

Molecule `Cc1[nH]c2ccccc2c1C[C@@H](NC(=O)[C@@H](N)Cc1cnc[nH]1)C(=O)N[C@@H](C)C(=O)N[C@@H](Cc1c[nH]c2ccccc12)C(=O)N[C@H](Cc1ccccc1)C(=O)N[C@@H](CCCCN)C(N)=O` [EXAMORELIN] (H-H[dTrp(2-Me)]AW[dF]K-NH2) came in with an IC50 in data set [1] of 18 nM.

Consider `CN[C@H](Cc1c[nH]c2ccccc12)C(=O)N[C@H](Cc1c[nH]c2ccccc12)NC=O`, for which, in the data set with Rattus norvegicus, the Ratio came to 0.09.

Regarding `CNC(C)(C)C(=O)N[C@H](Cc1c[nH]c2ccccc12)C(=O)N[C@H](Cc1c[nH]c2ccccc12)NC(=O)CCC1CCCCC1`, the Ratio in the data set on Rattus norvegicus turned out to be 0.16.

As for `CCC(=O)N[C@@H](Cc1c[nH]c2ccccc12)NC(=O)[C@@H](Cc1c[nH]c2ccccc12)NC(=O)C(C)(C)NC`, the results for the IC50 in data set [1] and in data set [2] were over 10000 nM and 167 nM, respectively. In the data set with Rattus norvegicus, the Ratio was 0.93.

As for `CCNC(=O)N[C@@H](Cc1c[nH]c2ccccc12)NC(=O)[C@@H](Cc1c[nH]c2ccccc12)NC(=O)C(C)(C)N`, the IC50 in data set [1] came to 16.9 nM; in data set [2], 162 nM. Besides, in the data set on Canis familiaris, the “GH AUC 0-180” value stood at 79.54 µg·min/L.

For the molecule `CC(C)(N)C(=O)N[C@H](Cc1c[nH]c2ccccc12)C(=O)N[C@H](Cc1c[nH]c2ccccc12)NC(=O)Cc1ccccc1`, in the data set with Rattus norvegicus, the Ratio is 0.11.

With `CC(=O)N[C@@H](Cc1c[nH]c2ccccc12)NC(=O)[C@@H](Cc1c[nH]c2ccccc12)NC(C)=O`, in the data set on Rattus norvegicus, the Ratio is 0.13.

For `CC(=O)N[C@@H](Cc1c[nH]c2ccccc12)NC(=O)[C@@H](Cc1c[nH]c2ccccc12)NC(=O)C(C)(C)N`, the IC50 in data set [1] is 3850 nM; in data set [2], 228 nM. The Ratio with Rattus norvegicus was 0.77.

On to `CC(C)(N)C(=O)N[C@H](Cc1c[nH]c2ccccc12)C(=O)N[C@H](Cc1c[nH]c2ccccc12)NC(=O)CCC1CCCCC1`, for which the Ratio with Rattus norvegicus was found to be 0.15.

Consider `CNC(C)(C)C(=O)N[C@H](Cc1c[nH]c2ccccc12)C(=O)N[C@@H](Cc1c[nH]c2ccccc12)N(C)C(C)=O`, for which the Ratio in the data set on Rattus norvegicus stood at 0.2.

As to `Cc1[nH]c2ccccc2c1C[C@@H](NC(=O)[C@@H](N)Cc1c[nH]cn1)C(=O)N[C@@H](C)C(=O)N[C@@H](Cc1c[nH]c2ccccc12)C(=O)N[C@H](Cc1ccccc1)C(=O)N[C@@H](CCCCN)C(N)=O` [EXAMORELIN] (H-H[dTrp(2-Me)]AW[dF]K-NH2), the Ratio in the data set with Rattus norvegicus came out at 1.

(Values after ChEMBL document CHEMBL1136740, “New active series of growth hormone secretagogues” (J Med Chem, 2003).)
